Source: ChEMBL document CHEMBL1137788, “Potential neuroprotective drugs in cerebral ischemia: new saturated and polyunsaturated lipids coupled to hydrophilic moieties: synthesis and biological activity” (J Med Chem, 2009)
The source made the active and inactive calls. No cut-off for these calls is given here.

System: HT-22
Assay: Neuroprotective effect against glutamate-induced neuronal cell death in mouse HT22 cells assessed as cell survival at 1 to 10 uM treated simultaneously with glutamate after 24 hrs by MTT assay
Assay type: functional
Settings: not given
Method in brief: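 Mouse HT22 hippocampal cells grown in DMEM/10% FCS, seeded 5 × 10³ cells/well. Next day medium changed to DMEM with 7.5% dialyzed FCS and cells given analogue doses together with 5 mM glutamate for 24 h. Medium then replaced with 2.5 μg/mL MTT for 4 h at 37 °C and solubilized in 50% DMF/20% SDS (pH 4.7). A570 read next day. Maximal % survival at best dose reported.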

Which “%max” value does the source give for CCCCC/C=C/C/C=C/CCCCCCCC(=O)NC(C(=O)OCC)c1nnn[nH]1 (centres undefined) here?
The value was 8%.

With CCCCCCCCCCCCCCCCCC(=O)NCCCCCC(=O)OCC(O)C1OC(=O)C(O)=C1O (centres undefined) as the compound, how does the “%max” value read?
The value was 65%.

For CCOC(=O)C(CO)NC(=O)/C=C(C)/C=C/C1(O)C(C)=CC(=O)CC1(C)C (centres undefined), which “%max” value is on record?
Its value is 21%.

With CCCCCCCCCCCCCCCCCC(=O)NC(CO)P(=O)(O)O (centres undefined) as the compound, how does the “%max” value read?
Its value is 20%.

With CCCCC/C=C/C/C=C/CCCCCCCC(=O)NCCCCCC(=O)OCC(O)C1OC(=O)C(OCc2ccccc2)=C1OCc1ccccc1 (centres undefined) as the compound, how does the “%max” value read?
The value was 13%.

Which “%max” value does the source give for CCCCC/C=C\C/C=C\CCCCCCCC(=O)NCCCCCC(=O)OCC(O)C1OC(=O)C(O)=C1O (centres undefined) here?
Its value is 32%.

With CCOC(=O)C(CO)NC(=O)C=C(C)/C=C/C=C(C)/C=C/C1=C(C)CCCC1(C)C (centres undefined) as the compound, how does the “%max” value read?
Its value is 14%.

System: HT-22
Assay: Neuroprotective effect against iodoacetic acid-induced ischemia in mouse HT22 cells treated simultaneously with iodoacetic acid for 2 hrs followed by incubation in fresh medium containing drug alone for 20 hrs measured after 4 hrs by MTT assay
Assay type: functional, cell-based
Settings: not given
Method in brief: (§1)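 HT22 cells were seeded at 5 × 10³ per well and moved next day to DMEM with 7.5% dialyzed FCS. They were exposed to 20 μM iodoacetic acid plus graded compound doses for 2 h, then given fresh IAA-free medium containing compound for 20 h. MTT was added for 4 h at 37 °C and absorbance read at 570 nm.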

Which EC50 does the source give for CCCCC/C=C/C/C=C/CCCCCCCC(=O)NC(C(=O)OCC)c1nnn[nH]1 (centres undefined) here?
The EC50 was 11.3 µM.

Which EC50 does the source give for CCCCCCCCCCCCCCCCCC(=O)NCCCCCC(=O)OCC(O)C1OC(=O)C(O)=C1O (centres undefined) here?
The EC50 was 1.8 µM.

For CCOC(=O)C(CO)NC(=O)/C=C(C)/C=C/C1(O)C(C)=CC(=O)CC1(C)C (centres undefined), which EC50 is on record?
The EC50 was 13.6 µM.

Which EC50 does the source give for CCCCCCCCCCCCCCCCCC(=O)NC(CO)P(=O)(O)O (centres undefined) here?
The EC50 was 2.1 µM.

For CCCCC/C=C/C/C=C/CCCCCCCC(=O)NCCCCCC(=O)OCC(O)C1OC(=O)C(OCc2ccccc2)=C1OCc1ccccc1 (centres undefined), which EC50 is on record?
Its EC50 is 8.2 µM.

With CCCCC/C=C\C/C=C\CCCCCCCC(=O)NCCCCCC(=O)OCC(O)C1OC(=O)C(O)=C1O (centres undefined) as the compound, how does the EC50 read?
The EC50 was 6.4 µM.

Which EC50 does the source give for O=c1c(O)c(-c2ccc(O)c(O)c2)oc2cc(O)ccc12 [FISETIN] here?
The EC50 was 2.8 µM.

With CCOC(=O)C(CO)NC(=O)C=C(C)/C=C/C=C(C)/C=C/C1=C(C)CCCC1(C)C (centres undefined) as the compound, how does the EC50 read?
The EC50 was 11.6 µM.

System: not listed separately
Assay: Cytotoxicity against mouse HT22 cells at 10 uM after 24 hrs by MTT assay
Assay type: cell-based
Settings: ht-22, 24 h
Method in brief: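 HT22 cells grown in DMEM with 10% FCS were seeded at 5 × 10³ cells per well. The medium was switched to DMEM with 7.5% dialyzed FCS and cells were exposed to 10 μM compound alone. Viability was read after 24 h by MTT (2.5 μg/mL, 4 h at 37 °C, solubilized in DMF/SDS pH 4.7) at 570 nm.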

Which Activity does the source give for CCCCC/C=C/C/C=C/CCCCCCCC(=O)NC(C(=O)OCC)c1nnn[nH]1 (centres undefined) here?
The Activity was 4%.

Which Activity does the source give for CCCCCCCCCCCCCCCCCC(=O)NCCCCCC(=O)OCC(O)C1OC(=O)C(O)=C1O (centres undefined) here?
The Activity was 40%.

Which Activity does the source give for CCOC(=O)C(CO)NC(=O)/C=C(C)/C=C/C1(O)C(C)=CC(=O)CC1(C)C (centres undefined) here?
Its Activity is 1%.

For CCCCCCCCCCCCCCCCCC(=O)NC(CO)P(=O)(O)O (centres undefined), which Activity is on record?
The Activity was 50%.

With CCCCC/C=C/C/C=C/CCCCCCCC(=O)NCCCCCC(=O)OCC(O)C1OC(=O)C(OCc2ccccc2)=C1OCc1ccccc1 (centres undefined) as the compound, how does the Activity read?
Its Activity is 7%.

Which Activity does the source give for CCCCC/C=C\C/C=C\CCCCCCCC(=O)NCCCCCC(=O)OCC(O)C1OC(=O)C(O)=C1O (centres undefined) here?
The Activity was 19%.

With O=c1c(O)c(-c2ccc(O)c(O)c2)oc2cc(O)ccc12 [FISETIN] as the compound, how does the Activity read?
The Activity was 15%.

With CCOC(=O)C(CO)NC(=O)C=C(C)/C=C/C=C(C)/C=C/C1=C(C)CCCC1(C)C (centres undefined) as the compound, how does the Activity read?
The Activity was 15%.

System: HT-22
Assay: Activation of ERK phosphorylation in mouse HT22 cells at 10 uM treated simultaneously with iodoacetic acid for 2 hrs followed by 2 hrs of recovery in presence of drug alone by immunoblot analysis
Assay type: cell-based
Settings: not given
Method in brief: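 HT22 cells, plated at the same density as for the death assays, were given 10 μM compound with or without 20 μM IAA for 2 h, then allowed 2 h of recovery with compound present. Cells were washed in PBS and lysed in SDS sample buffer with Na3VO4 and PMSF. Lysates were run on 10% gels and immunoblotted for phospho and total ERK, JNK, p38, c-Jun and MAPKAPK2.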

Which Activity does the source give for CCCCC/C=C/C/C=C/CCCCCCCC(=O)NC(C(=O)OCC)c1nnn[nH]1 (centres undefined) here?
Its Activity is “inactive”.

With CCCCCCCCCCCCCCCCCC(=O)NCCCCCC(=O)OCC(O)C1OC(=O)C(O)=C1O (centres undefined) as the compound, how does the Activity read?
Its Activity is “inactive”.

For CCOC(=O)C(CO)NC(=O)/C=C(C)/C=C/C1(O)C(C)=CC(=O)CC1(C)C (centres undefined), which Activity is on record?
Its Activity is “inactive”.

With CCCCCCCCCCCCCCCCCC(=O)NC(CO)P(=O)(O)O (centres undefined) as the compound, how does the Activity read?
The Activity was “inactive”.

With CCCCC/C=C/C/C=C/CCCCCCCC(=O)NCCCCCC(=O)OCC(O)C1OC(=O)C(OCc2ccccc2)=C1OCc1ccccc1 (centres undefined) as the compound, how does the Activity read?
Its Activity is “inactive”.

For CCCCC/C=C\C/C=C\CCCCCCCC(=O)NCCCCCC(=O)OCC(O)C1OC(=O)C(O)=C1O (centres undefined), which Activity is on record?
The Activity was “inactive”.

With O=c1c(O)c(-c2ccc(O)c(O)c2)oc2cc(O)ccc12 [FISETIN] as the compound, how does the Activity read?
The Activity was “inactive”.

For CCOC(=O)C(CO)NC(=O)C=C(C)/C=C/C=C(C)/C=C/C1=C(C)CCCC1(C)C (centres undefined), which Activity is on record?
The Activity was “inactive”.

System: HT-22
Assay: Neuroprotective effect against iodoacetic acid-induced ischemia in mouse HT22 cells assessed as cell survival at 1 to 10 uM treated simultaneously with iodoacetic acid for 2 hrs followed by incubation in fresh medium containing drug alone for 20 hrs measured after 4 hrs by MTT assay
Assay type: functional
Settings: not given
Method in brief: as §1

Which “%max” value does the source give for CCCCC/C=C/C/C=C/CCCCCCCC(=O)NC(C(=O)OCC)c1nnn[nH]1 (centres undefined) here?
The value was 41%.

Which “%max” value does the source give for CCCCCCCCCCCCCCCCCC(=O)NCCCCCC(=O)OCC(O)C1OC(=O)C(O)=C1O (centres undefined) here?
Its value is 92%.

For CCOC(=O)C(CO)NC(=O)/C=C(C)/C=C/C1(O)C(C)=CC(=O)CC1(C)C (centres undefined), which “%max” value is on record?
Its value is 39%.

For CCCCCCCCCCCCCCCCCC(=O)NC(CO)P(=O)(O)O (centres undefined), which “%max” value is on record?
The value was 74%.

For CCCCC/C=C/C/C=C/CCCCCCCC(=O)NCCCCCC(=O)OCC(O)C1OC(=O)C(OCc2ccccc2)=C1OCc1ccccc1 (centres undefined), which “%max” value is on record?
Its value is 59%.

For CCCCC/C=C\C/C=C\CCCCCCCC(=O)NCCCCCC(=O)OCC(O)C1OC(=O)C(O)=C1O (centres undefined), which “%max” value is on record?
The value was 55%.

For O=c1c(O)c(-c2ccc(O)c(O)c2)oc2cc(O)ccc12 [FISETIN], which “%max” value is on record?
The value was 95%.

Which “%max” value does the source give for CCOC(=O)C(CO)NC(=O)C=C(C)/C=C/C=C(C)/C=C/C1=C(C)CCCC1(C)C (centres undefined) here?
Its value is 45%.
